Drawing on ChEMBL document CHEMBL2331243, “Discovery and mechanism study of SIRT1 activators that promote the deacetylation of fluorophore-labeled substrate” (J Med Chem, 2013), this text covers max activation, EC50 and Activity for 14 compounds.

Experiment [1] deals with T1, NAD-dependent protein deacetylase sirtuin-2 (Homo sapiens) (UniProt Q8IXJ6).
T1 sequence (whole entry): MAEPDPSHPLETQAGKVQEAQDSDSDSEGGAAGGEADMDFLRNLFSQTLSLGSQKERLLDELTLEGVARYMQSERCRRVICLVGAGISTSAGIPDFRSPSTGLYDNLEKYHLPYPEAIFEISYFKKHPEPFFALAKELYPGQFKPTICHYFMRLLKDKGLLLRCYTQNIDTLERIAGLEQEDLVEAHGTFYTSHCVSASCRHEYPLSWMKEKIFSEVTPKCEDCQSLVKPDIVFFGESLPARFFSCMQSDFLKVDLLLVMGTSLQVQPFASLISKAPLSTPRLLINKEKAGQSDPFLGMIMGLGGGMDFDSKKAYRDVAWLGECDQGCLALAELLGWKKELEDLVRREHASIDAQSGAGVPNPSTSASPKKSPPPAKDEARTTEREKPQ
Briefly: Activation of at N-terminal GST-tagged SIRT2 (34 to 356 amino acid residues) (unknown origin) expressed in Escherichia coli BL21(DE3) using ac-RHKKac-AMC as substrate at 50 uM after 45 mins by fluorometric analysis relative to control. The essentials: (§1)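 Fluorescent deacetylation assay in 25 mM Tris, 137 mM NaCl, 2.7 mM KCl, 1 mM MgCl₂, pH 8.0, with 750 μM NAD⁺ and 31.25 μM ac-RHKK_ac-AMC. Enzyme was 3.6 μM SIRT3 or 4.2 μM GST-SIRT2, set to match SIRT1 activity. Trypsin released AMC from the deacetylated peptide, read at ex 340 / em 490 nm. Compounds were added from DMSO (DMSO as blank): single point at 50 μM, or 3-fold DMSO dilution series. EC1.5 (concentration giving 50% activity increase) and maximum activation were fitted to a dose–response function.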

Experiment [2] concerns the target T2, NAD-dependent protein deacetylase sirtuin-2 (Homo sapiens, UniProt Q8IXJ6).
T2 sequence (Q8IXJ6 whole entry): T1 sequence (whole entry)
As to the kind of experiment: Activation of at N-terminal GST-tagged SIRT2 (34 to 356 amino acid residues) (unknown origin) expressed in Escherichia coli BL21(DE3) using ac-RHKKac-AMC as substrate after 45 mins by fluorometric analysis. The essentials:
as §1

In experiment [3] the target is T3, NAD-dependent protein deacetylase sirtuin-1 (Homo sapiens, UniProt Q96EB6).
T3 sequence (Q96EB6 whole entry): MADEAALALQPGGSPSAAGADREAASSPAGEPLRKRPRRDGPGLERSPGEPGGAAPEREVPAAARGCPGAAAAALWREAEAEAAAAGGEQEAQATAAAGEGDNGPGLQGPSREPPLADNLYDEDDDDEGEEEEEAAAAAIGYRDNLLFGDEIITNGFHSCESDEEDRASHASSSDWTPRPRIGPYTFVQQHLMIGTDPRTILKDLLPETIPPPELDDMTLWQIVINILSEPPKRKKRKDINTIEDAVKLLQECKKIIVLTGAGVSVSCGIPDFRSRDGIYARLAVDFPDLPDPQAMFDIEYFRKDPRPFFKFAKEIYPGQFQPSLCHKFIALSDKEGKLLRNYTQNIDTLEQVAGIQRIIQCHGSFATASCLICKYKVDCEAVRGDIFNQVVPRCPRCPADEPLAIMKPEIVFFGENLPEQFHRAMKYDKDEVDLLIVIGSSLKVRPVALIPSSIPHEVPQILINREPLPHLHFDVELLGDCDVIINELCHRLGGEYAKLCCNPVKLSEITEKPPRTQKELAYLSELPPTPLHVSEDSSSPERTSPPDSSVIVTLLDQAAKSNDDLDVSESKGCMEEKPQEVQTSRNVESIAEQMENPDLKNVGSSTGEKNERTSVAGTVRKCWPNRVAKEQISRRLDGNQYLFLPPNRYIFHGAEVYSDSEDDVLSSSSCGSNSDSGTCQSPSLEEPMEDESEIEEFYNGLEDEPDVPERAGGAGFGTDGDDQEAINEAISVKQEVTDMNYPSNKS
As to the kind of experiment: Activation of N-terminal His6-tagged SIRT1 (156 to 664 amino acid residues) (unknown origin) expressed in Escherichia coli BL21(DE3) using ac-RHKKac-AMC as substrate after 45 mins by fluorometric analysis.

For experiment [4], the target named is T4, NAD-dependent protein deacetylase sirtuin-1 (Homo sapiens) (UniProt Q96EB6).
T4 sequence (whole entry): T3 sequence (Q96EB6 whole entry)
Briefly: Activation of N-terminal His6-tagged SIRT1 (156 to 664 amino acid residues) (unknown origin) expressed in Escherichia coli BL21(DE3) using ac-RHKKac-AMC as substrate at 50 uM after 45 mins by fluorimetric analysis relative to control. The essentials:
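Fluorogenic deacetylation screen: 1 μM SIRT1 with 750 μM NAD⁺ and 31.25 μM ac-RHKK_ac-AMC in Tris buffer (25 mM Tris, 137 mM NaCl, 2.7 mM KCl, 1 mM MgCl₂, pH 8.0). Compounds at 50 μM from DMSO stocks; DMSO alone as blank. Trypsin then releases AMC from deacetylated peptide; fluorescence read at 340/490 nm.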

The target of experiment [5] is T5, NAD-dependent protein deacetylase sirtuin-3, mitochondrial (Homo sapiens, UniProt Q9NTG7).
T5 sequence (Q9NTG7 whole entry): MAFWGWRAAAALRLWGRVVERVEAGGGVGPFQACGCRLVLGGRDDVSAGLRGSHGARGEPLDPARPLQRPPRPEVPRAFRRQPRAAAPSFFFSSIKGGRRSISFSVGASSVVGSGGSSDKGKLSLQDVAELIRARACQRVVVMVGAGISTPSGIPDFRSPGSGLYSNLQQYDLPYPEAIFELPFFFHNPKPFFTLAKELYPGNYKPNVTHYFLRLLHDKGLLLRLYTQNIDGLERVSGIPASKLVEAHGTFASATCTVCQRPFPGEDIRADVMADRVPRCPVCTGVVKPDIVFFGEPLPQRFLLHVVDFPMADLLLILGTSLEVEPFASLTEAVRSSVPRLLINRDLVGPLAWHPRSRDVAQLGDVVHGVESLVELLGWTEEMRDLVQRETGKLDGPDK
Briefly: Activation of N-terminal His6-tagged SIRT3 (118 to 399 amino acid residues) (unknown origin) expressed in Escherichia coli BL21(DE3) using ac-RHKKac-AMC as substrate after 45 mins by fluorometric analysis. The essentials:
as §1

Experiment [6] concerns the target T6, NAD-dependent protein deacetylase sirtuin-3, mitochondrial (Homo sapiens) (UniProt Q9NTG7).
T6 sequence (whole entry): T5 sequence (Q9NTG7 whole entry)
As to the kind of experiment: Activation of N-terminal His6-tagged SIRT3 (118 to 399 amino acid residues) (unknown origin) expressed in Escherichia coli BL21(DE3) using ac-RHKKac-AMC as substrate at 50 uM after 45 mins by fluorometric analysis relative to control. The essentials: as §1

The target in experiment [7] is T4, NAD-dependent protein deacetylase sirtuin-1 (Homo sapiens). Briefly: Activation of SIRT1 in human MCF7 cells assessed as reduction in doxorubicin-induced acetyl-p53 level at <100 uM after 6 hrs by Western blotting analysis. It counts as cell-based. The essentials: (§2)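 MCF-7 cells were seeded at 1 × 10⁵ in DMEM with 10% fetal calf serum and grown 24 h at 37 °C, 5% CO₂. They then got gradient compound concentrations with 0.1 μM trichostatin and 5 μM doxorubicin for 6 h, then lysis. 50 μg protein was run on a 9% gel and blotted with polyclonal anti-acetyl-p53 (Lys382) at 4 °C overnight, with HRP anti-rabbit detection.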

In experiment [8] the test system is T7, NAD-dependent protein deacetylase sirtuin-1 (Homo sapiens), Q96EB6 [R446A].
T7 sequence (whole entry): T3 sequence (Q96EB6 whole entry) with R446A
Briefly: Activation of SIRT1 R446A mutant (unknown origin) at 50 uM relative to control. The essentials:
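SIRT1 R446A mutant made by site-directed mutagenesis, expressed in E. coli and purified on Ni-NTA. Fluorescent deacetylation assay used 1 μM enzyme, 750 μM NAD⁺, 31.25 μM ac-RHKK_ac-AMC and 50 μM compound versus DMSO, in Tris buffer pH 8.0. Trypsin released AMC from deacetylated peptide, read at ex 340/em 490 nm.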

The target of experiment [9] is T4, NAD-dependent protein deacetylase sirtuin-1 (Homo sapiens). As to the kind of experiment: Activation of SIRT1 in human MCF7 cells assessed as reduction in doxorubicin-induced acetyl-p53 level at >100 uM after 6 hrs by Western blotting analysis. It is filed as cell-based. The essentials: as §2
A general note: In western blotting, separated proteins are transferred to a membrane and probed.

For experiment [10] the target is unchanged. As to the kind of experiment: Activation of N-terminal His6-tagged SIRT1 (156 to 664 amino acid residues) (unknown origin) expressed in Escherichia coli BL21(DE3) using ac-RHKKac-NH2 as substrate after 45 mins by HPLC analysis.
Experiment [11] shares this target. Briefly: Activation of SIRT1 in human MCF7 cells assessed as reduction in doxorubicin-induced acetyl-p53 level up to 100 uM after 6 hrs by Western blotting analysis. It is filed as cell-based. The essentials:
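MCF-7 cells were seeded at 1 × 10⁵ per well in DMEM with 10% FCS and grown 24 h at 37 °C, 5% CO₂. Graded compound concentrations were added together with 0.1 μM TSA and 5 μM doxorubicin for 6 h. Lysate (50 μg protein) was run on a 9% gel and blotted with an anti-acetyl-p53 (Lys382) polyclonal antibody at 4 °C overnight, then HRP anti-rabbit IgG with chemiluminescence.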

Structures are written as SMILES. Where a chain is given by its changes, count along the chain named. Active and inactive are the calls of the source. The rule behind the calls is not given here.

Take `O=C(N/N=C/c1cc(Br)c(O)c(Br)c1O)c1ccc2cc(-c3ccccc3)ccc2c1`: the max activation in experiment [1] was determined as 257%; in [4], 194%; in [6], 199%. Besides, the EC50 in experiment [2] was found to be 11.6 µM; in experiment [3] it was 1.8 µM; in experiment [5], 28.6 µM.
As for `O=C(N/N=C/c1cc(Br)c(O)c(Br)c1O)c1ccc2c(c1)Cc1ccccc1-2`, the max activation in experiment [1] worked out at 206%; in experiment [4] it was 212%. The EC50 turned out to be 16.5 µM in [2] and 5.4 µM in experiment [3].
For the compound `O=C(N/N=C/c1cc(Br)c(O)c(Br)c1O)c1ccc(-c2ccccn2)cc1`, in [3], the EC50 came to 2.3 µM. Moreover, the max activation in experiment [4] worked out at 467%.
With `Oc1ccc(/C=C/c2cc(O)cc(O)c2)cc1`, the outcome in experiment [7] and in experiment [10] was inactive. In addition, the max activation in [8] amounted to 239%; in [4], 802%. Besides, in experiment [9], the result was Active.
In [3], `COc1ccc2cc(C(=O)N/N=C/c3cc(Br)c(O)c(Br)c3O)ccc2c1` showed an EC50 of 0.9 µM. This compound registered a max activation in [4] of 624%. In addition, the result in [11] was Active.
Take `Cc1ccc(C(=O)N/N=C/c2cc(Br)c(O)c(Br)c2O)cc1`: the EC50 in experiment [3] was found to be 9.6 µM. Further, the max activation in [4] amounted to 161%.
For `O=C(N/N=C/c1cc(Br)c(O)c(Br)c1O)c1ccc(-c2ccccc2C(F)(F)F)cc1`, in that order: 0.9 µM and 216%.
For `COc1ccc(C(=O)Nc2ccccc2-c2cn3c(CN4CCNCC4)csc3n2)c(OC)c1` the same measures were 31 µM and 197%.
Turning to `O=C(N/N=C/c1ccc(O)cc1O)c1ccc(-c2ccccc2)cc1`, a half-maximal effect in [3] (EC50) was put at 10.4 µM. This compound also came in with a max activation in experiment [4] of 157%.
Regarding `COc1cc(C(=O)Nc2ccccc2-c2cn3c(CN4CCNCC4)csc3n2)cc(OC)c1OC`, in experiment [10], the outcome was inactive. Moreover, in [3], it took 1.8 µM to reach a half-maximal effect (EC50). For the same compound, the max activation in experiment [4] was found to be 271%.
In the case of `O=C(N/N=C/c1cc(Br)c(O)c(Br)c1O)c1cc2ccccc2cc1O`, in experiment [3], the EC50 came out at 4.5 µM. In experiment [4], this compound yielded a max activation of 375%.
`O=C(N/N=C/c1cc(Br)c(O)c(Br)c1O)c1cccc(-c2ccccc2)c1` displayed an EC50 in experiment [3] of 18.3 µM. In addition, the max activation in experiment [4] came to 212%.
For `N#Cc1ccc2cc(C(=O)N/N=C/c3cc(Br)c(O)c(Br)c3O)ccc2c1`, in that order: 4.4 µM and 433%.
In turn, `O=C(N/N=C/c1cc(Br)c(O)c(Br)c1O)c1ccc2ncccc2c1` registered an EC50 in experiment [3] of 55.2 µM. The compound also gave a max activation in experiment [4] of 239%.

As usually defined, the EC50 is the concentration giving half of the maximal effect. Read a high EC50 as a less potent agent.
